Source: PMC8569940 (European journal of medicinal chemistry, 2020)

Columns and labels:
MDA-MB-231 cells = experiment: Apoptosis detection assay; assay type: cell-based, human
Outline: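 MDA-MB-231 cells seeded at 5 × 10^5 cells/mL in six-well plates. Treated with test compound at different concentrations for 24 h (48 h per results text); combretastatin A4 as positive control. Cells trypsinised, washed twice in cold PBS, resuspended in binding buffer, then stained with annexin V-FITC 15 min at room temperature. PI added for a further 15 min in the dark. Read by flow cytometry.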

Kunming mice = experiment: Acute toxicity study, single intraperitoneal dose; assay type: in vivo
Outline: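 Kunming mice, four groups of 8 (half male, half female), each given one intraperitoneal injection of test compound at 10, 20 or 40 mg/kg or vehicle. Mortality and clinical signs in eyes, skin and fur recorded. Body weights measured daily after treatment. Mice dissected to check for ascites and liver volume.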

4T1 tumor = experiment: In vivo antitumor effect, orthotopic 4T1 tumor-bearing mice; conditions: 2 mg/kg, in comparison with the control group
AURKA = molecular target: T1, AURKA (Homo sapiens, UniProt O14965); experiment: Enzyme inhibition AURKA; assay type: biochemical; conditions: tested at 100 μM
T1 sequence (O14965 1-403): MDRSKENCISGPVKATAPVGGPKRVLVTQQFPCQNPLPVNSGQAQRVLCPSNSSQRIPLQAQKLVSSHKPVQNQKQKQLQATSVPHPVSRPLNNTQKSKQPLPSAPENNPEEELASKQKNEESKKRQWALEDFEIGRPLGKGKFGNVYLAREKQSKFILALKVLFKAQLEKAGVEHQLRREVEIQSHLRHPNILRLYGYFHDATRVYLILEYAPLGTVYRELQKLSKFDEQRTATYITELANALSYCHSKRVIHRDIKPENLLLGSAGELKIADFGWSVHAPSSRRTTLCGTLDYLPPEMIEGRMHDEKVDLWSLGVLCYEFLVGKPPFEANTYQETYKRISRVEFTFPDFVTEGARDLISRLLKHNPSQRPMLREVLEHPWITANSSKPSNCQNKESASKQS

MAPK10 = MAPK10 (Homo sapiens, UniProt P53779); experiment: Enzyme inhibition MAPK10; assay type: biochemical; conditions: tested at 100 μM
JAK2 = JAK2 (Homo sapiens, UniProt O60674); experiment: Enzyme inhibition JAK2; assay type: biochemical
[1] = female mice, highest dose group (40 mg/kg)

Chain of JAK2 (O60674 whole entry): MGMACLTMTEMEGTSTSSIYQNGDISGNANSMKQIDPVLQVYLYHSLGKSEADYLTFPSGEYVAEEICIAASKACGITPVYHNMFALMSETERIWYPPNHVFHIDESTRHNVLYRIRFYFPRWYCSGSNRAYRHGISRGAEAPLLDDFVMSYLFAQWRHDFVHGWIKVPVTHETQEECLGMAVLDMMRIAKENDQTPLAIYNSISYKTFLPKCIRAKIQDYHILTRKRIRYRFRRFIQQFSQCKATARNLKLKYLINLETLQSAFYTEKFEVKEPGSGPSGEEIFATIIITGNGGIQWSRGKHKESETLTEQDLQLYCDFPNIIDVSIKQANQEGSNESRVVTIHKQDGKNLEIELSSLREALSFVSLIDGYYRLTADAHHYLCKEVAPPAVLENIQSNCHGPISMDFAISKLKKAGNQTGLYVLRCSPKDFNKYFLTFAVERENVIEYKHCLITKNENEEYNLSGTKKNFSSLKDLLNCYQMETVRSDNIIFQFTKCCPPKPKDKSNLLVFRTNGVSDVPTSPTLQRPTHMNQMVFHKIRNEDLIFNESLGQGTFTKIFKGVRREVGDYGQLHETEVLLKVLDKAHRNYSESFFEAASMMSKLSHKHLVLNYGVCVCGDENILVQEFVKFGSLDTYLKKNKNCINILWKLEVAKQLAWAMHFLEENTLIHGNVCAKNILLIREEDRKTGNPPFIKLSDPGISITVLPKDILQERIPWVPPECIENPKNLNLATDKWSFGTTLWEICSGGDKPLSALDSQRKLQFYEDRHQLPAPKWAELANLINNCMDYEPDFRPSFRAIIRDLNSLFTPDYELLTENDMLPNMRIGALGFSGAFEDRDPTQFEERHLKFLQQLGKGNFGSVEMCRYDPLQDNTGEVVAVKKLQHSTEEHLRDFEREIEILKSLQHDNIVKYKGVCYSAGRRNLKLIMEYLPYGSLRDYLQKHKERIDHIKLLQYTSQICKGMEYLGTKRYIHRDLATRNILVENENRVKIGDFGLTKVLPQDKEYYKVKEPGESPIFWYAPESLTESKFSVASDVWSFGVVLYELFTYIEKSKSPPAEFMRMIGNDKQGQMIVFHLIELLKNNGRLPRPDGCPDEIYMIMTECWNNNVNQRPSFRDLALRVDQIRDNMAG
Chain of MAPK10 (P53779 whole entry): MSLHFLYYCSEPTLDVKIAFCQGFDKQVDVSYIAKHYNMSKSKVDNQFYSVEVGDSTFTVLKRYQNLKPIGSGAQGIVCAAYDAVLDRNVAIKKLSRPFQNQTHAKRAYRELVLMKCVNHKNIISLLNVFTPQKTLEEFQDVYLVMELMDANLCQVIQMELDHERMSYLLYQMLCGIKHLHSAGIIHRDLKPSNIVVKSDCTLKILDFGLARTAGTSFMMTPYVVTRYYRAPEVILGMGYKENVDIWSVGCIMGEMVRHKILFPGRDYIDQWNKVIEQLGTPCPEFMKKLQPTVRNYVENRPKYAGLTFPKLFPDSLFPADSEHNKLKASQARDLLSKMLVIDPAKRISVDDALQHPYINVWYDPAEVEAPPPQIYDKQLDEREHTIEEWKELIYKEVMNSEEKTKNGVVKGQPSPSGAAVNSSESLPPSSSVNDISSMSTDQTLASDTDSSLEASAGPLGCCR

In the case of `O=C1C=CC2(C=C1)OCC(=O)N2c1nc(-c2cccc3ccccc23)nn1-c1ccccc1` [Compound 6a, 4-(3-(Naphthalen-1-yl)-1-phenyl-1H-1,2,4-triazol-5-yl)-1-oxa-4-azaspiro[4.5] deca-6,9-diene-3,8-dione], the “early and late apoptosis” value (MDA-MB-231 cells; MDA-MB-231, 1 μM) is reported as “induced both early and late apoptosis”, the “induction of cell apoptosis” value (MDA-MB-231 cells; MDA-MB-231, 48 h of treatment) is reported as “induce cell apoptosis in a dose-dependent manner” and the “toxicity to the major organ in mice” value (Kunming mice; 20 mg/kg) is reported as “no apparent toxicity”. The “clinical signs in the eyes, skin, and fur” value (Kunming mice; 40 mg/kg) was “no remarkable clinical signs”, the ascites at dissection (Kunming mice; [1]) was “Ascites were detected” and the “liver volume at dissection” value (Kunming mice; [1]) was “decreased liver volume”. For the same compound, the gain of bodyweight (Kunming mice; highest dose group (40 mg/kg)) was “lower than the other three groups”, the mortality (Kunming mice; single dose 10, 20, 40 mg/kg i.p.) was “No mortality occurred” and the “size of the spleen and liver” value (4T1 tumor) was “enlarged”. For the same compound, the “effect on AURKA” value (AURKA) was “did not have any significant effect”, the “effect on MAPK10” value (MAPK10) was “did not have any significant effect” and the “inhibition on the Janus kinases 2” value (JAK2) was “weak inhibition”. It also gave an IC50 (JAK2; Inhibitory effect (IC50) JAK2 Repeat 1, Repeat 1) of 41.3 µM and an IC50 (JAK2; Inhibitory effect (IC50) JAK2 Repeat 2, Repeat 2) of 76.6 µM.
